Values belong to the molecule of their own block, whether it stands above or below them. Active and inactive are the calls of the source. The rule behind the calls is not given here.
Assays:
[1] = target: T1, Tyrosine-protein phosphatase non-receptor type 1 (Homo sapiens, UniProt P18031); assay: Inhibition of PTP1B assessed as para-nitrophenyl phosphate catalyzed hydrolysis of para-nitrophenol by p-NPP assay
T1 sequence (P18031 whole entry): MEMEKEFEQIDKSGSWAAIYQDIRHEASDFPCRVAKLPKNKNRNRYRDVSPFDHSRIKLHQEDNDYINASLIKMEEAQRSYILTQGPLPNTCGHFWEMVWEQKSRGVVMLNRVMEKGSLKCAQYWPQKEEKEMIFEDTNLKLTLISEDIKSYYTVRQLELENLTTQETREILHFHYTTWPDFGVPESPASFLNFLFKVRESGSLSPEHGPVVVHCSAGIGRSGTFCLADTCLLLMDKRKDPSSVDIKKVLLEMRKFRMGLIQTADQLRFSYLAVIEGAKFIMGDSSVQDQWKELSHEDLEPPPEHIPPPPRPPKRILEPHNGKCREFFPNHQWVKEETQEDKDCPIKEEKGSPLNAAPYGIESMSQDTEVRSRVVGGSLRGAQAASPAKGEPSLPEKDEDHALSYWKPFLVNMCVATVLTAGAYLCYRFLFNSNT
Summary of the method: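 Enzymatic pNPP assay: initial rate of PTP1B-catalyzed pNPP hydrolysis read at 405 nm. IC50 determined at a fixed pNPP concentration of 1 mM. n = 3, mean ± SD.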

[2] = Selectivity ratio of IC50 for TCPTP to IC50 for PTP1B
[3] = Selectivity ratio of IC50 for PTPalpha to IC50 for PTP1B
[4] = Selectivity ratio of IC50 for SHP2 to IC50 for PTP1B
[5] = target: T2, Tyrosine-protein phosphatase non-receptor type 2 (Homo sapiens, UniProt P17706); assay: Inhibition of TCPTP
T2 sequence (P17706 whole entry): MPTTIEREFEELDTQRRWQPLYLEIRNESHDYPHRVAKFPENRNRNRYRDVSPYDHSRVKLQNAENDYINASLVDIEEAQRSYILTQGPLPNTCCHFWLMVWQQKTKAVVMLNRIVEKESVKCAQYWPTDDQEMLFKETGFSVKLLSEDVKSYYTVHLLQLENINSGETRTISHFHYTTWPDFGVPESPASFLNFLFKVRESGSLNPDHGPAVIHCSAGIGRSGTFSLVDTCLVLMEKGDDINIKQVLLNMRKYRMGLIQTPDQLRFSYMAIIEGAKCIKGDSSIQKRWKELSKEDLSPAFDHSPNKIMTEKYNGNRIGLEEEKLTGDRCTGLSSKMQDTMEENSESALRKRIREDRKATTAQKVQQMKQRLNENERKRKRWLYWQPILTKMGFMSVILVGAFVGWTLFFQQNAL

[6] = Selectivity ratio of IC50 for LAR to IC50 for PTP1B
[7] = Selectivity ratio of IC50 for CD45 to IC50 for PTP1B
[8] = Selectivity ratio of IC50 for SHP1 to IC50 for PTP1B
Mus musculus = assay: Antidiabetic activity in fasted C57BL/6J mouse assessed as reduction in serum AUC glucose level at 20 mg/kg, po after 240 mins by intraperitoneal glucose tolerance test relative to control; assay type: functional
Summary of the method: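 Overnight-fasted male C57BL/6J mice dosed orally at 20 mg/kg 0.5 h before an intraperitoneal glucose load of 1.5 g/kg. Blood taken at 0, 30, 60, 120 and 240 min, and serum glucose measured promptly by GOD-POD method in duplicate. AUC 0–240 min compared with vehicle control. Two-way ANOVA with Bonferroni post test, mean ± SEM.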

[9] = Tmax in fasted C57BL/6J mouse at 20 mg/kg, po; assay type: ADME, organism-based; parameters: dose 20 mg/kg, route oral; settings: in vivo
Summary of the method: (§1)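 Male C57BL/6J mice (n = 6), fasted overnight, single 20 mg/kg dose by body weight, given po or iv. Plasma separated at 4 °C, stored at −70 °C, then quantified by LC–MS/MS. %F taken from po AUC relative to iv AUC. Mean ± SD.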

[10] = AUC (0 to infinity) in fasted C57BL/6J mouse at 20 mg/kg, po; assay type: ADME, organism-based; parameters: time infinity, dose 20 mg/kg, route oral; settings: plasma; summary of the method: as §1
[11] = Half life in fasted C57BL/6J mouse at 20 mg/kg, po; assay type: ADME, organism-based; parameters: dose 20 mg/kg, route oral; settings: in vivo; summary of the method: as §1
[12] = Oral bioavailability in fasted C57BL/6J mouse at 20 mg/kg; assay type: ADME, organism-based; settings: in vivo; summary of the method: as §1
[13] = Cmax in fasted C57BL/6J mouse at 20 mg/kg, po; assay type: ADME, organism-based; parameters: dose 20 mg/kg, route oral; settings: in vivo; summary of the method: as §1
[14] = AUC in fasted C57BL/6J mouse at 20 mg/kg, iv; assay type: ADME, organism-based; parameters: dose 20 mg/kg, route intravenous; settings: plasma; summary of the method: as §1

- IC50 [1]: 47 nM
Structure (SMILES): NS(=O)(=O)C(F)(F)c1ccc(CN(Cc2ccc(-c3csnn3)cc2)S(=O)(=O)c2ccc(OCC(=O)O)cc2)cc1Br

- IC50 [1]: 18 nM
Structure (SMILES): O=C(O)COc1ccc(S(=O)(=O)N(Cc2ccc(-c3csnn3)cc2)Cc2ccc3cc(Br)c(C(F)(F)P(=O)(O)O)cc3n2)cc1

- Ratio IC50 [2]: 116
Structure (SMILES): O=C(c1ccccc1)C(Cc1ccc2cc(Br)c(C(F)(F)P(=O)(O)O)cc2c1)(Cc1ccc2cc(Br)c(C(F)(F)P(=O)(O)O)cc2c1)n1nnc2ccccc21

- Ratio IC50 [3]: > 5000
- Ratio IC50 [4]: > 5000
- IC50 [5]: 750 nM
- Ratio IC50 [6]: > 5000
- IC50 [1]: 50 nM
- Ratio IC50 [7]: > 5000
- Ratio IC50 [2]: 15
- Ratio IC50 [8]: > 5000
Structure (SMILES): O=C(O)COc1ccc(S(=O)(=O)N(Cc2ccc(-c3csnn3)cc2)Cc2ccc(C(F)(F)P(=O)(O)O)c(Br)c2)cc1

- Ratio IC50 [3]: > 5000
- Ratio IC50 [4]: > 5000
- IC50 [5]: 870 nM
- Ratio IC50 [6]: > 5000
- IC50 [1]: 35 nM
- Ratio IC50 [7]: > 5000
- Ratio IC50 [2]: 24
- Ratio IC50 [8]: > 5000
Structure (SMILES): O=C(O)COc1ccc(S(=O)(=O)N(Cc2ccc(-c3csnn3)cc2)Cc2ccc(C(F)(F)P(=O)(O)O)c(F)c2)cc1

- IC50 [1]: 470 nM
Structure (SMILES): Cc1cc(CN(Cc2ccc(-c3csnn3)cc2)S(=O)(=O)c2ccc(OCC(=O)O)cc2)ccc1C1CC(=O)NS1(=O)=O (stereo not given)

- IC50 [1]: 141 nM
Structure (SMILES): O=C(O)COc1ccc(S(=O)(=O)N(Cc2ccc(-c3csnn3)cc2)Cc2ccc(F)c(C(F)(F)P(=O)(O)O)c2)cc1

- Ratio IC50 [3]: > 5000
- Ratio IC50 [4]: > 5000
- IC50 [5]: 990 nM
- Ratio IC50 [6]: > 5000
- Tmax [9]: 41.4 min
- IC50 [1]: 11 nM
- AUC(0-inf) [10]: 1320 ng·h/mL
- Ratio IC50 [7]: > 5000
- half-life [11]: 59.4 min
- Ratio IC50 [2]: 90
- Ratio IC50 [8]: > 5000
- bioavailability [12]: 0.9%
- Cmax [13]: 960 ng/mL
- AUC [14]: 147000 ng·h/mL
Structure (SMILES): O=C(O)COc1ccc(S(=O)(=O)N(Cc2ccc(-c3csnn3)cc2)Cc2ccc3cc(F)c(C(F)(F)P(=O)(O)O)cc3n2)cc1
- Activity (Mus musculus): 19.18 mg/dL

- Ratio IC50 [3]: > 5000
- Ratio IC50 [4]: > 5000
- IC50 [5]: 620 nM
- Ratio IC50 [6]: > 5000
- IC50 [1]: 31 nM
- Ratio IC50 [7]: > 5000
- Ratio IC50 [2]: 20
- Ratio IC50 [8]: > 5000
Structure (SMILES): NS(=O)(=O)C(F)(F)c1ccc(CN(Cc2ccc(-c3csnn3)cc2)S(=O)(=O)c2ccc(OCC(=O)O)cc2)cc1F

- Ratio IC50 [3]: > 5000
- Ratio IC50 [4]: > 5000
- IC50 [5]: 870 nM
- Ratio IC50 [6]: > 5000
- Tmax [9]: 18.6 min
- IC50 [1]: 9 nM
- AUC(0-inf) [10]: 8910 ng·h/mL
- Ratio IC50 [7]: > 5000
- half-life [11]: 418 min
- Ratio IC50 [2]: 96
- Ratio IC50 [8]: > 5000
- bioavailability [12]: 6.51%
- Cmax [13]: 6300 ng/mL
- AUC [14]: 137000 ng·h/mL
Structure (SMILES): O=C(O)COc1ccc(S(=O)(=O)N(Cc2ccc(-c3csnn3)cc2)Cc2ccc3cc(F)c(C(F)(F)P(=O)(O)O)cc3c2)cc1
- Activity (Mus musculus): 52.8 mg/dL

- IC50 [1]: 480 nM
Structure (SMILES): O=C(O)COc1ccc(S(=O)(=O)N(Cc2ccc(-c3csnn3)cc2)Cc2ccc(C3CC(=O)NS3(=O)=O)c(Br)c2)cc1 (stereo not given)

- IC50 [1]: 288 nM
Structure (SMILES): O=C(O)COc1ccc(S(=O)(=O)N(Cc2ccc(-c3csnn3)cc2)Cc2ccc(Br)c(C(F)(F)P(=O)(O)O)c2)cc1

- IC50 [1]: 500 nM
Structure (SMILES): O=C(O)COc1ccc(S(=O)(=O)N(Cc2ccc(-c3csnn3)cc2)Cc2ccc(C3CC(=O)NS3(=O)=O)cc2)cc1 (stereo not given)

- IC50 [1]: 39 nM
Structure (SMILES): NS(=O)(=O)C(F)(F)c1cc2cc(CN(Cc3ccc(-c4csnn4)cc3)S(=O)(=O)c3ccc(OCC(=O)O)cc3)ccc2cc1Br

- IC50 [1]: 38 nM
Structure (SMILES): NS(=O)(=O)C(F)(F)c1cc2nc(CN(Cc3ccc(-c4csnn4)cc3)S(=O)(=O)c3ccc(OCC(=O)O)cc3)ccc2cc1F

- IC50 [1]: 460 nM
Structure (SMILES): O=C(O)COc1ccc(S(=O)(=O)N(Cc2ccc(-c3csnn3)cc2)Cc2ccc(C3CC(=O)NS3(=O)=O)c(F)c2)cc1 (stereo not given)

- IC50 [1]: 35 nM
Structure (SMILES): NS(=O)(=O)C(F)(F)c1cc2cc(CN(Cc3ccc(-c4csnn4)cc3)S(=O)(=O)c3ccc(OCC(=O)O)cc3)ccc2cc1F

- Ratio IC50 [2]: 7
Structure (SMILES): O=C(O)COc1ccc(S(=O)(=O)N(Cc2ccc(-c3csnn3)cc2)Cc2ccc(C(F)(F)P(=O)(O)O)cc2)cc1
- Activity (Mus musculus): inactive

- IC50 [1]: 17 nM
Structure (SMILES): O=C(O)COc1ccc(S(=O)(=O)N(Cc2ccc(-c3csnn3)cc2)Cc2ccc3cc(Br)c(C(F)(F)P(=O)(O)O)cc3c2)cc1

- IC50 [1]: 41 nM
Structure (SMILES): NS(=O)(=O)C(F)(F)c1cc2nc(CN(Cc3ccc(-c4csnn4)cc3)S(=O)(=O)c3ccc(OCC(=O)O)cc3)ccc2cc1Br
